Calls of active or inactive are those of the source. No cut-off for these calls is given here.
Assays:
Format in all cases: tissue-based
Cavia porcellus [1] = species: Cavia porcellus; assay: Effect on Prostaglandin receptor-induced contraction in guinea pig ileum assessed as intrinsic activity at 2.0 ug by kymography relative to PGE1
Summary of the method: (§1)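 Guinea-pig terminal ileum in a 3-mL oxygenated Tyrode bath at 30 °C with cyproheptadine 3 × 10^-9 mol/L. Dosed at 5-min intervals, 30 s contact, isotonic lever on a smoked drum. Final concentrations were 3.6–17.9 × 10^-7 mol/L for the compound and 0.94–18.8 × 10^-9 mol/L for PGE1 standards. Activity bracketed between two PGE1 doses, mean of five observations.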

Rattus norvegicus [2] = species: Rattus norvegicus; assay: Effect on Prostaglandin receptor-induced contraction in rat stomach fundus strip assessed as intrinsic activity at 2.0 ug by kymography relative to PGE1
Summary of the method: (§2)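 Rat fundus strips in Krebs, dosed once tone was constant. Final bath concentrations were 2.70–13.5 × 10^-7 mol/L for the compound and 0.70–14.0 × 10^-9 mol/L for PGE1 standards, from ethanol stocks. Auxotonic kymograph recording, 10-min cycle, 90 s contact. PGE1-like activity was bracketed between two PGE1 standard doses, mean of five observations per concentration.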

Rattus norvegicus [3] = species: Rattus norvegicus; assay: Effect on Prostaglandin receptor-induced contraction in rat stomach fundus strip assessed as intrinsic activity at 0.4 ug by kymography relative to PGE1; summary of the method: as §2
Rattus norvegicus [4] = species: Rattus norvegicus; assay: Induction of Prostaglandin receptor-induced adenylate cyclase activation in rat liver homogenate assessed as increase in cAMP level at equimolar dose of 2.8 x 10^-5 mol/L PGE1 after 10 mins relative to control
Summary of the method: (§3)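 Rat liver homogenate adenylate cyclase, 10 min at 37 °C in Tris-HCl 0.1 mol/L pH 8.0 with ATP 4 × 10^-3, MgSO4 15 × 10^-3, GTP 5 × 10^-4, EGTA 1 × 10^-4 and theophylline 5 × 10^-3 mol/L. Stopped by 2 min boiling, then frozen, thawed and centrifuged. cAMP in the supernatant measured by the Brown method, saline blanks, four replicates.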

Rattus norvegicus [5] = species: Rattus norvegicus; assay: Effect on Prostaglandin receptor-induced contraction in rat stomach fundus strip assessed as intrinsic activity at 1.6 ug by kymography relative to PGE1; summary of the method: as §2
[6] = Competitive inhibition of Prostaglandin receptor in rat stomach fundus strip assessed as inhibition of PGE1-induced contraction by kymography
Summary of the method: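 Rat stomach fundus strip contractions to PGE1 11.3 × 10^-9 mol/L compared with and without analogue at 2.15–21.5 × 10^-6 mol/L. Stock in ethanol, diluted in Krebs. Kymograph with auxotonic lever, load 1 g baseline and 3 g maximal, 10-min dose cycle, 90 s contact. Approximate IC50 taken from the inhibition concentration-response curve in four preparations.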

Cavia porcellus [7] = species: Cavia porcellus; assay: Effect on Prostaglandin receptor-induced contraction in guinea pig ileum assessed as intrinsic activity at 1.6 ug by kymography relative to PGE1; summary of the method: as §1
Cavia porcellus [8] = species: Cavia porcellus; assay: Effect on Prostaglandin receptor-induced contraction in guinea pig ileum assessed as intrinsic activity at 0.8 ug by kymography relative to PGE1; summary of the method: as §1
Rattus norvegicus [9] = species: Rattus norvegicus; assay: Induction of Prostaglandin receptor-induced adenylate cyclase activation in rat liver homogenate assessed as increase in cAMP level at 6.7 to 13.4 x 10^-3 M after 10 mins relative to control; summary of the method: as §3
Rattus norvegicus [10] = species: Rattus norvegicus; assay: Effect on Prostaglandin receptor-induced contraction in rat stomach fundus strip assessed as intrinsic activity at 0.8 ug by kymography relative to PGE1; summary of the method: as §2
Cavia porcellus [11] = species: Cavia porcellus; assay: Effect on Prostaglandin receptor-induced contraction in guinea pig ileum assessed as intrinsic activity at 0.4 ug by kymography relative to PGE1; summary of the method: as §1
Rattus norvegicus [12] = species: Rattus norvegicus; assay: Inhibition of Prostaglandin receptor-induced adenylate cyclase activation in rat liver homogenate assessed as cAMP level at 6.7 to 13.4 x 10^-3 M after 10 mins relative to control

CCCCCC(O)/C=C/c1[nH]c2ccccc2c1CCCCCCC(=O)O (configuration not stated)
Intrinsic activity (Cavia porcellus [1]): 0.0057 | Intrinsic activity (Rattus norvegicus [2]): 0.00055 | Intrinsic activity (Rattus norvegicus [3]): 0.00075 | Activity (Rattus norvegicus [4]): inactive | Intrinsic activity (Rattus norvegicus [5]): 0.00056 | IC50 [6]: 11.8 µM | Intrinsic activity (Cavia porcellus [7]): 0.0014 | Intrinsic activity (Cavia porcellus [8]): 0.0029 | Activity (Rattus norvegicus [9]): Active | Intrinsic activity (Rattus norvegicus [10]): 0.00075 | Intrinsic activity (Cavia porcellus [11]): 0.004 | inhibition (Rattus norvegicus [12]): 40%
